Results from ChEMBL document CHEMBL3745635, “Cytotoxic Orbitide from the Latex of Croton urucurana” (J Nat Prod, 2015).
Converted amounts (≈) assume the structure as drawn. Residues, ends and D or L forms follow the SMILES beside them.

Experiments:
786-0 = test: Cytotoxicity against human 786-0 cells assessed as growth inhibition after 48 hrs by sulforhodamine B assay; format: functional; conditions: 786-0, 48 h
Method in brief: (§1)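 Cells seeded at 7.5 × 10^3 per well. Samples were dissolved in DMSO, aliquoted and stored at −20 °C. GI50 values are means of three independent experiments, each run in triplicate. Doxorubicin served as positive control.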

HT-29 = test: Cytotoxicity against human HT-29 cells assessed as growth inhibition after 48 hrs by sulforhodamine B assay; format: functional; conditions: HT-29, 48 h; method in brief: as §1
MCF7 = test: Cytotoxicity against human MCF7 cells assessed as growth inhibition after 48 hrs by sulforhodamine B assay; format: functional; conditions: MCF7, 48 h; method in brief: as §1
[1] = Cytotoxicity against human NCI-ADR-RES cells assessed as growth inhibition after 48 hrs by sulforhodamine B assay; format: functional; method in brief: as §1
HepG2 = test: Cytotoxicity against human HepG2 cells assessed as growth inhibition after 48 hrs by sulforhodamine B assay; format: functional; conditions: HepG2, 48 h; method in brief: as §1
[2] = Cytotoxicity against human PC3 cells assessed as growth inhibition after 48 hrs by sulforhodamine B assay; format: functional; conditions: PC-3, 48 h; method in brief: as §1
[3] = Cytotoxicity against mouse NIH/3T3 cells assessed as growth inhibition after 48 hrs by sulforhodamine B assay; format: cell-based, NIH3T3; method in brief: as §1

| Structure (SMILES) | GI50 (786-0) [µg/mL] | GI50 (HT-29) [µg/mL] | GI50 (MCF7) [µg/mL] | GI50 [1] [µM] | GI50 (HepG2) [µg/mL] | GI50 [2] [µg/mL] | GI50 at 48 h [3] [µM] |
| --- | --- | --- | --- | --- | --- | --- | --- |
| CC(C)C[C@@H]1NC(=O)[C@H](CO)NC(=O)CNC(=O)[C@H](CC(C)C)NC(=O)[C@H](CC(N)=O)NC(=O)CNC(=O)[C@H](Cc2ccccc2)NC(=O)[C@H](C)NC(=O)CNC1=O (cyclo(AFGNLGSLG)) | 18.7 (≈ 22.9 µM) | 37.3 (≈ 45.6 µM) | 35.5 (≈ 43.4 µM) | 4.8 | 41.3 (≈ 50.6 µM) | 29.8 (≈ 36.5 µM) | > 306 |
| COc1cccc2c1C(=O)c1c(O)c3c(c(O)c1C2=O)C[C@@](O)(C(=O)CO)C[C@@H]3O[C@H]1C[C@H](N)[C@H](O)[C@H](C)O1 [DOXORUBICIN] | 0.15 (≈ 0.276 µM) | 0.85 (≈ 1.56 µM) | 0.07 (≈ 0.129 µM) | 5.1 | 0.25 (≈ 0.46 µM) | 0.22 (≈ 0.405 µM) | 4 |
